Bioassay records as filed in PubChem BioAssay.
Most compounds without a hit are left out; they make up all but 3.3% or so of the library.
ROMK mod = human ROMK K+ channel modulation, primary screen; P48048; Tet-inducible ROMK, thallium flux fluorescence; actives lie on both sides; B-score at 10 µM; 130,000 tested, 2% active; AID 1918;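 active means signal ratio slope over the read window, or its plate-corrected B-score, at least 3 SD from the plate mean, either direction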;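 further: B-score of the F/F0 ratio slope over 7 to 12 s after thallium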
ABCG2 inh = inhibitors of human ABCG2 transporter, ABCB1 counter-screen | AID 1325 | Q9UNQ0 | IgMXP3 cells, JC-1 efflux, flow cytometry | inhibition, % at 6.6 µM | 190,000 tested, 0.1% active;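 active means inhibition above 80%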
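material = IgMXP3 (ABCG2) plus far-red-tagged CCRF-Adr (ABCB1) cells | amount = 3 million cells/mL, equal mix of both lines | also added = JC-1 transporter substrate | dosing = one concentration, 6.6 µM final | schedule = 10 min at 25 °C | measured by = flow cytometric JC-1 green MFI at 530 nm | read-out basis = percent efflux inhibition, scaled nicardipine 100% to DMSO 0%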
KCC2 mod = modulates chloride dependent transport by human KCC2. 190,000 tested, 2.2% active. B-score of Tl+ flux slope (higher = more flux/activation; lower = inhibition) at 10 µM. KCC2 cells, thallium flux FluoZin-2 fluorescence;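 active means thallium flux slope and its plate-corrected score both differing from the plate sample mean at a set confidence after two filtering rounds, in either direction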;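 further: slope of fluorescence scaled to starting intensity during 10 to 20 s after thallium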
Target sequence (Q9H2X9 whole entry, looked up): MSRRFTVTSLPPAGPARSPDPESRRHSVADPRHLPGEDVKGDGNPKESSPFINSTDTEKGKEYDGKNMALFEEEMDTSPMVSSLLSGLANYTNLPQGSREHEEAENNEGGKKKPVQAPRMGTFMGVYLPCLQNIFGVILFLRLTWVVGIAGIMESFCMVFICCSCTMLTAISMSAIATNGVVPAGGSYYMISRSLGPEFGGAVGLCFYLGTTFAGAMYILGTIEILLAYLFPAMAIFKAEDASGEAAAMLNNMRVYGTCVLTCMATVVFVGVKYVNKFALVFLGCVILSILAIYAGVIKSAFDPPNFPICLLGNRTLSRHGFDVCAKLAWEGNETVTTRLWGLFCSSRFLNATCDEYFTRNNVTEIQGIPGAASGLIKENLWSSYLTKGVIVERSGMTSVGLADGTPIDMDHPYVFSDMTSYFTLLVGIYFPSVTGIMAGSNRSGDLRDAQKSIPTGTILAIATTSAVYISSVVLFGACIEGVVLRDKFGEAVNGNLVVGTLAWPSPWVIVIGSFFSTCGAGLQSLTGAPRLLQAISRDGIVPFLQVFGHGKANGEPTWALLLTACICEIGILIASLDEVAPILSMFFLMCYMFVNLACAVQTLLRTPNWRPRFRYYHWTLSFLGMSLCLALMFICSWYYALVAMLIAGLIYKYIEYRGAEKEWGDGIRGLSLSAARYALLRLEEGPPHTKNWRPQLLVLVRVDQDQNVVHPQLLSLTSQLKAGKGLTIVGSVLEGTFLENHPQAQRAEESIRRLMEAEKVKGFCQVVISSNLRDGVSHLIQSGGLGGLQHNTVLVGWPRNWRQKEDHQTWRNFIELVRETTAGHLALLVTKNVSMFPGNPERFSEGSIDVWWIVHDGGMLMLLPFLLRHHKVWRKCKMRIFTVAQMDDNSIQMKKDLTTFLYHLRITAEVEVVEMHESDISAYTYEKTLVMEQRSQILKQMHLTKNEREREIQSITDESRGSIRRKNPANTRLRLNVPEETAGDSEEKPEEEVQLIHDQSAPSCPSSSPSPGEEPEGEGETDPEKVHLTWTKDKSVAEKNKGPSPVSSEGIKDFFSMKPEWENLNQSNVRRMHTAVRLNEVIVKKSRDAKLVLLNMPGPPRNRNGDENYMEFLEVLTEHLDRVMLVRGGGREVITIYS
PMI act = phosphomannose isomerase (human) activation; P34949; purified human PMI, coupled resazurin fluorescence, 20 min; hits give high values; 1 = vehicle control, 0 substrate-free wells; activation factor at 20 µM; 190,000 tested, 0.005% active; AID 1214;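 active means activation factor of 2 or more at 20 µM, relative to plate controls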
ABCB1 block = human ABCB1 inhibition, ABCG2 as counter-screen | 190,000 tested, 0.067% active | CCRF-Adr cells, JC-1 efflux, flow cytometry | P08183 | inhibition, % at 6.6 µM | AID 1326; in the data active means inhibition above about 40%;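 further: higher value means more JC-1 retained so stronger ABCB1 efflux block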
PMI act hi M6P = increases human PMI activity with near-saturating mannose 6-phosphate. P34949. coupled PMI enzyme assay, resazurin fluorescence, 20 min; hits give high values; 1 = untreated enzyme, 0 = substrate-free blank. activation factor at 20 µM. 190,000 tested, 0.34% active. AID 1216;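 active means activation factor of 2 or more at 20 µM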
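Test system: human phosphomannose isomerase with PGI, G6PDH, diaphorase coupling enzymes / Doses: 20 µM compound, 1% DMSO / Times: enzyme reaction with compound 20 min at room temperature / Measured by: Diaphorase-driven resazurin-to-resorufin fluorescence, excitation 544, emission 590 nm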
ROMK hit retest = retested hit modulating human ROMK potassium channel; shares compounds with ROMK mod; ROMK thallium flux, fluorescence ratio; hits give low values; normalized thallium flux (F/F0 slope) at 10 µM; 3,000 tested, 54% active;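 active means Flux at 10 µM at least 3 SD below or above vehicle control mean in one or both replicates; inconclusive means no clear call, values can overlap the other calls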
Numbers stand for hits; – = inactive; ? = inconclusive; · = no result given.

SMILES	ROMK mod	ABCG2 inh	KCC2 mod	PMI act	ABCB1 block	PMI act hi M6P	ROMK hit retest
COc1cc(C)ccc1OCCOCCOc1ccc([N+](=O)[O-])cc1	-1.7	–	–	–	–	–	–
N#CC(C#N)=C1NC2(CCCC2)Cc2ccccc21	–	–	–	–	–	–	·
O=C1OCCC1Sc1nc2ccccc2c(=O)n1-c1ccc(F)cc1 (configuration not stated)	–	–	–	–	–	–	·
C=CCn1c(C)nc2c(sc3nc4c(cc32)COC(C)(C)C4)c1=O	·	·	–	·	·	·	·
CCn1nnc(NC(=O)C(c2ccccc2)c2ccccc2)n1	-7.3	–	–	–	–	–	–
Cc1nn(-c2ccccn2)c2c1C(c1c(F)cccc1Cl)C1=C(N2)c2ccccc2C1=O (configuration not stated)	–	–	–	–	–	–	·
O=C(/C=C/c1ccccc1)CC(O)(c1ccccc1)C(F)(F)F (configuration not stated)	-4.8	–	–	–	–	–	0.052
Cc1ccc(S(=O)(=O)N2CCC(C(=O)NNC(=O)c3ccc(F)cc3)CC2)cc1	–	–	–	–	–	–	·
CC(=O)N1CCN(c2ccc([N+](=O)[O-])cc2)CC1	–	–	–	–	–	–	·
Cc1nc2c(c(=O)n1CC1CCCO1)c1nc3ccccc3nc1n2Cc1ccc2c(c1)OCO2 (configuration not stated)	–	·	·	·	·	·	·
O=C(CN1CCN(Cc2ccccc2)CC1)Nc1ccc([N+](=O)[O-])cc1C(=O)Nc1ccccc1F	·	–	–	–	–	–	0.0577
O=[N+]([O-])/C=C\c1ccc(N2CCCC2)c(F)c1	·	–	–	–	–	–	0.042
CC(=O)/C=C(\C)Nc1c(C)n(C)n(-c2ccccc2)c1=O	1.8	–	–	–	–	–	?
N#Cc1ccccc1Sc1ccccc1C(=O)N1CCOCC1	–	–	·	–	–	–	·
COc1ccc(CN(C2CCCCC2C)S(=O)(=O)c2ccc(S(=O)(=O)N(C)C)cc2)cc1OC (configuration not stated)	·	–	–	–	–	–	–
Nc1ccccc1SC1CC(=O)N(Cc2ccccc2)C1=O (configuration not stated)	–	–	–	–	–	–	·
COc1cc2c(cc1OC)CN(Cc1ccc(OC)c(C)c1OC)CC2	·	–	–	–	–	–	·
CCCCNS(=O)(=O)c1ccc(NC(=O)Cc2ccccc2[N+](=O)[O-])cc1	–	–	–	–	–	–	·
O=C1CCCC(=O)N1c1ccc(N2CCN(c3ccc([N+](=O)[O-])cc3)CC2)c([N+](=O)[O-])c1	·	–	–	–	–	–	·
CCOc1ccc(C(c2c(NC(=O)c3ccccc3)sc(C)c2C)N2CCN(CCO)CC2)cc1 (configuration not stated)	–	–	–	–	–	–	·
Cc1cc(NCCN2CCOCC2)n2ncc(-c3ccccc3)c2n1	–	–	·	–	–	–	·
CCCCCCn1c(SCC(=O)Nc2cc(C)on2)nc2ccccc2c1=O	·	–	·	–	–	–	·
O=C(O)CC/C(=N/NC(=O)c1cccs1)c1ccccc1	–	–	–	–	–	–	·
CCCS(=O)(=O)N1CCC(C(=O)NCCCN2CCC(Cc3ccccc3)CC2)CC1	-4.3	–	–	–	–	–	–
CN1/C(=C/C=C(C#N)C#N)C=Cc2ccccc21	·	·	–	·	·	·	0.047
SMILES	ROMK mod	ABCG2 inh	KCC2 mod	PMI act	ABCB1 block	PMI act hi M6P	ROMK hit retest
O=c1c2ccccc2c(/C=N/c2nnc(Cc3ccccc3)s2)c(O)n1-c1ccc(Cl)cn1	-4.34	–	–	–	–	–	0.06
CCOC(=O)c1cc2cc(OC)ccc2[nH]1	–	–	–	–	–	–	–
CCCS(=O)(=O)c1c(S(=O)(=O)CCC)c2ccc(C(N)=O)cn2c1C(=O)OC	–	–	–	–	–	–	·
CCCCCC(=O)NNC1=NCC(Cc2cccc(Cl)c2)S1 (configuration not stated)	–	–	–	–	–	–	·
CCCCCOC(=O)c1[nH]c2c(c1C)C(=O)CC(c1ccco1)C2 (configuration not stated)	–	–	–	–	–	–	–
O=C(/C=C/c1ccccc1Cl)c1cccnc1	-7.4	–	–	–	–	–	0.044
Cc1[nH]n2c(=O)cc(C(C)(C)C)nc2c1-c1ccccc1	–	–	·	–	–	–	·
O=C(Nc1ccccc1)N(C1=NCCCCS1)c1ccccc1	·	–	–	–	–	–	–
CCOc1ccc(/C=C/C(=O)c2c(O)c3ccccc3oc2=O)cc1	·	–	–	–	–	–	0.063
CCOc1ccccc1NC(=O)COC(=O)C(CC(C)C)N1C(=O)C2CC=CCC2C1=O (configuration not stated)	·	–	–	–	–	–	0.0634
CC(=O)Nc1ccc(NC(=S)NC(=O)c2ccc([N+](=O)[O-])cc2)cc1	–	–	–	–	–	–	·
COc1cc2c(cc1OC)CN(c1nc(CN3CCOCC3)nc3sc4c(c13)CCCC4)CC2	–	–	–	–	–	–	·
COc1ccccc1OCC(=O)Nc1cccc(-c2nnc(-c3ccco3)o2)c1	·	–	–	–	–	–	0.063
N#C/C(=C/c1ccncc1)c1nc2ccccc2c(=O)[nH]1	-6.6	·	–	·	·	·	0.042
N#CC1=C(N)Oc2c(ccc3cccnc23)C1c1cccnc1 (configuration not stated)	3.6	–	–	–	–	–	?
CCCCCn1c(=N)n(CC(O)COc2ccccc2OC)c2ccccc21 (configuration not stated)	·	–	–	–	–	–	0.048
CC1=NOC(=O)/C1=C/c1ccc(N(C)C)cc1	·	–	–	–	–	–	?
Cc1cc(C)cc(OCCNC(=O)C(C)N2C(=O)c3ccccc3C2=O)c1 (configuration not stated)	2.42	–	–	–	–	–	–
Fc1ccc(NC(=S)NCCc2ccc(Cl)cc2)cc1	–	–	–	–	–	–	·
CCC(CNc1cc(OC)cc2cccnc12)NC1CCCCC1 (configuration not stated)	·	·	–	·	·	·	0.054
COc1cc(/C=C2\SC(c3ccccc3)=NC2=O)cc(Cl)c1O	3.2	–	–	–	–	–	0.066
CCOC(=O)C1(Cc2ccccc2Cl)CCN(C(=O)c2cnccn2)CC1	–	–	–	–	–	–	·
CCn1nnnc1SCC(=O)Nc1nnc(C(C)C)s1	·	–	·	–	–	–	·
Cc1ccc(NC(=O)C(=O)NCc2ccncc2)cc1	–	–	–	–	–	–	·
